pEC50, pIC50: −log10 of the molar value.

Test system in the first assay: not listed separately
Description: Inhibition of HCV NS3 protease. More on the design: species or system Hepacivirus hominis. The method, boiled down: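 Genotype 1b NS3-NS4A (0.5 nM) with 5 μM fluorogenic depsipeptide substrate anthranilyl-DDIVPAbu[C(O)-O]AMY(3-NO2)-TW-OH in 50 mM Tris-HCl pH 8.0, 0.25 M sodium citrate, 0.01% dodecyl maltoside, 1 mM TCEP, 5% DMSO; 60-70 min at 23 °C, stopped with 1 M MES pH 5.8; product fluorescence read; IC50 from percent inhibition by nonlinear fit.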
On to `C=C[C@@H]1C[C@]1(NC(=O)[C@@H]1C[C@@H](Oc2cc(-c3csc(NC(C)=O)n3)nc3c(C)c(OC)ccc23)CN1C(=O)[C@@H](NC(=O)OC1CCCC1)C(C)(C)C)C(=O)O`, for which the pIC50 (usually −log10 of the IC50, conventionally taken in molar units) was 8.10.

Regarding `C=C[C@@H]1C[C@]1(NC(=O)[C@@H]1C[C@@H](Oc2cc(-c3csc(NC(=O)CC)n3)nc3c(F)c(OC)ccc23)CN1C(=O)[C@@H](NC(=O)OC1CCCC1)C(C)(C)C)C(=O)O`, the pIC50 was 8.15. The pIC50 values of the last two compounds are within 0.2 log units of each other.

For the compound `C=C[C@@H]1C[C@]1(NC(=O)[C@@H]1C[C@@H](Oc2cc(-c3csc(NC(=O)CC)n3)nc3c(Cl)c(OC)ccc23)CN1C(=O)[C@@H](NC(=O)OC1CCCC1)C(C)(C)C)C(=O)O`, the pIC50 is 8.15.

`C=C[C@@H]1C[C@]1(NC(=O)[C@@H]1C[C@@H](Oc2cc(-c3csc(NC(=O)CC)n3)nc3c(Br)c(OC)ccc23)CN1C(=O)[C@@H](NC(=O)OC1CCCC1)C(C)(C)C)C(=O)O` had a pIC50 of 8.15.

Take `C=C[C@@H]1C[C@]1(NC(=O)[C@@H]1C[C@@H](Oc2cc(-c3csc(NC(=O)OC)n3)nc3c(Br)c(OC)ccc23)CN1C(=O)[C@@H](NC(=O)OC1CCCC1)C(C)(C)C)C(=O)O`: the pIC50 is 8.22.

The compound `C=C[C@@H]1C[C@]1(NC(=O)[C@@H]1C[C@@H](Oc2cc(-c3csc(NC(=O)OC(C)C)n3)nc3c(Br)c(OC)ccc23)CN1C(=O)[C@@H](NC(=O)OC1CCCC1)C(C)(C)C)C(=O)O` had a pIC50 of 8.22.

Compound `C=C[C@@H]1C[C@]1(NC(=O)[C@@H]1C[C@@H](Oc2cc(-c3ccccc3)nc3cc(OC)ccc23)CN1C(=O)[C@@H](NC(=O)OC1CCCC1)C(C)(C)C)C(=O)O` had a pIC50 of 7.85.

On to `COc1ccc2c(O[C@@H]3C[C@H]4C(=O)N[C@]5(C(=O)O)C[C@H]5/C=C\CCCCC[C@H](NC(=O)OC5CCCC5)C(=O)N4C3)cc(-c3csc(NC(C)C)n3)nc2c1` [CILUPREVIR], for which the pIC50 was 8.52.

Compound `C=C[C@@H]1C[C@]1(NC(=O)[C@@H]1C[C@@H](Oc2cc(-c3csc(NC(=O)C(C)C)n3)nc3c(Br)c(OC)ccc23)CN1C(=O)[C@@H](NC(=O)OC1CCCC1)C(C)(C)C)C(=O)O` [FALDAPREVIR] gave a pIC50 of 8.52.

The test system of a further assay is Hepatitis C virus. Description: Antiviral activity against HCV Con1 by cell based-luciferase reporter gene assay. The class given is functional, organism-based, Hepacivirus hominis. The method, boiled down:
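Bicistronic luciferase reporter replicon cells (Con1 genotype 1b NS2-NS5B) exposed to compound for 72 h; luciferase read with Bright-Glo substrate by luminescence. EC50 fitted by nonlinear regression.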
Turning to `C=C[C@@H]1C[C@]1(NC(=O)[C@@H]1C[C@@H](Oc2cc(-c3csc(NC(C)=O)n3)nc3c(C)c(OC)ccc23)CN1C(=O)[C@@H](NC(=O)OC1CCCC1)C(C)(C)C)C(=O)O`, the pEC50 (usually the EC50 on a negative log10 scale, so that one unit is a factor of ten) is 7.72.

The compound `C=C[C@@H]1C[C@]1(NC(=O)[C@@H]1C[C@@H](Oc2cc(-c3csc(NC(=O)CC)n3)nc3c(F)c(OC)ccc23)CN1C(=O)[C@@H](NC(=O)OC1CCCC1)C(C)(C)C)C(=O)O` showed a pEC50 of 7.44. This pEC50 lies 0.28 log units lower than the previous one.

For the compound `C=C[C@@H]1C[C@]1(NC(=O)[C@@H]1C[C@@H](Oc2cc(-c3csc(NC(=O)CC)n3)nc3c(Cl)c(OC)ccc23)CN1C(=O)[C@@H](NC(=O)OC1CCCC1)C(C)(C)C)C(=O)O`, the pEC50 is 7.96.

As to `C=C[C@@H]1C[C@]1(NC(=O)[C@@H]1C[C@@H](Oc2cc(-c3csc(NC(=O)CC)n3)nc3c(Br)c(OC)ccc23)CN1C(=O)[C@@H](NC(=O)OC1CCCC1)C(C)(C)C)C(=O)O`, the pEC50 was 8.30.

In turn, `C=C[C@@H]1C[C@]1(NC(=O)[C@@H]1C[C@@H](Oc2cc(-c3csc(NC(=O)OC)n3)nc3c(Br)c(OC)ccc23)CN1C(=O)[C@@H](NC(=O)OC1CCCC1)C(C)(C)C)C(=O)O` gave a pEC50 of 8.52.

Compound `C=C[C@@H]1C[C@]1(NC(=O)[C@@H]1C[C@@H](Oc2cc(-c3csc(NC(=O)OC(C)C)n3)nc3c(Br)c(OC)ccc23)CN1C(=O)[C@@H](NC(=O)OC1CCCC1)C(C)(C)C)C(=O)O` gave a pEC50 of 8.22.

The compound `C=C[C@@H]1C[C@]1(NC(=O)[C@@H]1C[C@@H](Oc2cc(-c3ccccc3)nc3cc(OC)ccc23)CN1C(=O)[C@@H](NC(=O)OC1CCCC1)C(C)(C)C)C(=O)O` had a pEC50 of 6.26. Against the preceding compound, the pEC50 is 1.96 log units lower.

Take `COc1ccc2c(O[C@@H]3C[C@H]4C(=O)N[C@]5(C(=O)O)C[C@H]5/C=C\CCCCC[C@H](NC(=O)OC5CCCC5)C(=O)N4C3)cc(-c3csc(NC(C)C)n3)nc2c1` [CILUPREVIR]: the pEC50 was 8.70.

`C=C[C@@H]1C[C@]1(NC(=O)[C@@H]1C[C@@H](Oc2cc(-c3csc(NC(=O)C(C)C)n3)nc3c(Br)c(OC)ccc23)CN1C(=O)[C@@H](NC(=O)OC1CCCC1)C(C)(C)C)C(=O)O` [FALDAPREVIR] gave a pEC50 of 8.52. This pEC50 and that of the compound before are within 0.2 log units of each other.

Source of the values: ChEMBL document CHEMBL1240512, “Discovery of a potent and selective noncovalent linear inhibitor of the hepatitis C virus NS3 protease (BI 201335)” (J Med Chem, 2010).
